Measured values reported in PubChem BioAssay AID821 (SRMLSC, 2007).
The source made the active and inactive calls.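 The calls were made as follows: active = compounds whose fitted half-maximal concentration for reducing fibroblast viability is 100 µM or lower; inactive = the rest.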

experiment: LL 47 lung fibroblast growth inhibition, concentration-response, selectivity test for endothelial growth inhibitor program, cellular, luminescent ATP readout (AID 821); conditions: LL 47 lung fibroblast viability, ATP luminescence; at 20 µM (top of the series);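 also: 100% = median of untreated cell-only wells and 0% = no luminescence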
Procedure, shortened: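 Material – LL 47 human lung fibroblasts · Input – 1,150 cells/well · Doses – compound concentration series from 0.039 to 20 µM, 0.2% DMSO · Timing – 72 h exposure, 37 °C · Detection – CellTiter-Glo luminescence · Read-out basis – percent viability relative to untreated wells, EC50 via 4-parameter fit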

Q: For `CCCOC(=O)c1ccc(Oc2cn[nH]c2-c2ccc(OCC)cc2O)cc1`, which viability is on record?
A: 98.4% (inactive)

Q: With `COc1ccccc1N1CCN(CC(=O)c2c(C)[nH]c3cc(C)ccc23)CC1` as the molecule, how does the viability read?
A: 86.8% (inactive)

Q: For `Cn1c(SCC(=O)Nc2ccc(N3CCOCC3)cc2)nnc1-c1ccccc1`, which viability is on record?
A: 109% (inactive)

Q: With `O=C(CCC1COc2ccccc2O1)Nc1ccc(Cl)cn1` (stereo unspecified) as the molecule, how does the viability read?
A: 95.5% (inactive)

Q: For `Nc1nc(-c2ccccc2)cc(-c2ccccc2O)n1`, which viability is on record?
A: 104% (inactive)

Q: With `OC1(Cc2ccn[nH]2)CCCCC1` as the molecule, how does the viability read?
A: 105% (inactive)

Q: With `Cc1ccccc1-n1ncc2c([N+](=O)[O-])cc([N+](=O)[O-])cc21` as the molecule, how does the viability read?
A: 90.7% (inactive)

Q: Which viability does the source give for `Clc1cnc(N/N=C/c2cccs2)c(Cl)c1` here?
A: 88.3% (inactive)

Q: For `Cc1cccc(NC(=O)c2sc3nc4c(c(-c5cccs5)c3c2N)CN(C)CC4)c1`, which viability is on record?
A: 86.7% (inactive)

Q: For `COC(=O)CSc1nc2ccc(NC(=O)CSc3nnnn3Cc3ccccc3)cc2s1`, which viability is on record?
A: 108% (inactive)

Q: Which viability does the source give for `Cc1ccc(Cn2nc(C)c(NC(=O)c3cc(-c4ccc5c(c4)OCO5)on3)c2C)cc1` here?
A: 106% (inactive)

Q: With `C=CCN1C(=Nc2cccnc2)SCC1(O)c1ccc(C)cc1` (stereo unspecified) as the molecule, how does the viability read?
A: 86.4% (inactive)

Q: Which viability does the source give for `COc1ccc(NC(=O)CSc2nnc(-c3cccs3)n2-c2ccccc2)cc1` here?
A: 105% (inactive)

Q: With `c1ccc(CC2CCN(C3=Nc4cccc5cccc3c45)CC2)cc1` as the molecule, how does the viability read?
A: 80.8% (inactive)

Q: Which viability does the source give for `CCN1CCN(c2ncc(C(=O)Nc3cc(Cl)c(OC)cc3OC)c3ccccc23)CC1` here?
A: 103% (inactive)

Q: For `CCOc1cc(/C=C\c2[nH]c(=O)[nH]c(=O)c2[N+](=O)[O-])ccc1OC(C)CC` (stereo unspecified), which viability is on record?
A: 90.9% (inactive)

Q: For `CC(C)(C)NC(=O)c1cnn2c1NC(c1ccc(F)cc1)CC2C(F)(F)F` (stereo unspecified), which viability is on record?
A: 99% (inactive)

Q: Which viability does the source give for `O=C(Nc1ccc2c(c1)CCC2)c1cnn2c1NC(c1ccco1)CC2C(F)(F)F` (stereo unspecified) here?
A: 83.8% (inactive)

Q: For `Cn1c(=O)c2cc(NCc3ccccc3)nnc2n(C)c1=O`, which viability is on record?
A: 100% (inactive)

Q: With `COc1ccc(CNC(=O)C(C#N)c2nc3ccccc3nc2N2CCN(C)CC2)cc1` (stereo unspecified) as the molecule, how does the viability read?
A: 97.9% (inactive)

Q: Which viability does the source give for `COc1ccc(Cc2nc(C(=O)Nc3ccc(Cl)cc3)cs2)cc1` here?
A: 84.3% (inactive)

Q: For `CCC(C)NC(=O)c1c(N)n(/N=C/c2ccccn2)c2nc3ccccc3nc12` (stereo unspecified), which viability is on record?
A: 116% (inactive)

Q: Which viability does the source give for `COc1ccc2cc3cc(C(=O)Nc4ccc5c(c4)OCCO5)oc3nc2c1` here?
A: 98.4% (inactive)

Q: With `CCCn1c(Nc2nc3ccccc3n2C)nc2ccccc21` as the molecule, how does the viability read?
A: 102% (inactive)

Q: With `COc1ccccc1-c1cc(C(=O)Nc2cc(C)n(Cc3ccc(Cl)cc3)n2)no1` as the molecule, how does the viability read?
A: 86% (inactive)

Q: With `CSc1nnc2n(-c3ccc(C)cc3)c(=O)c3c4c(sc3n12)COC(C(C)C)C4` (stereo unspecified) as the molecule, how does the viability read?
A: 109% (inactive)

Q: With `OCCNc1nc2ccccc2n1-c1ncnc2sc3c(c12)CCC3` as the molecule, how does the viability read?
A: 91.9% (inactive)

Q: With `CCCCCCn1c(SCC(=O)c2c(N)n(C)c(=O)n(C)c2=O)nc2ccccc21` as the molecule, how does the viability read?
A: 98.8% (inactive)

Q: With `C=CCn1c(SCC(=O)NC(=O)NCc2ccco2)nc2sc(CC)cc2c1=O` as the molecule, how does the viability read?
A: 87.4% (inactive)

Q: For `COc1ccc(Cl)cc1N1CCN(CCNC(=O)Nc2ccccc2C)CC1`, which viability is on record?
A: 101% (inactive)

Q: Which viability does the source give for `CC1CCC(C(=O)c2c(O)c3ccccc3oc2=O)CC1` (stereo unspecified) here?
A: 88.2% (inactive)

Q: For `Oc1ccccc1NCC(O)Cn1ccc2ccccc21` (stereo unspecified), which viability is on record?
A: 98.6% (inactive)

Q: Which viability does the source give for `Cc1ccc2[nH]c(=O)c(C3C(C#N)=C(N)Oc4c3ccc3cccnc43)cc2c1` (stereo unspecified) here?
A: 86.9% (inactive)

Q: With `CCCC1(CCC)NC(=O)N(CC(=O)Nc2ccccc2OC)C1=O` as the molecule, how does the viability read?
A: 92.2% (inactive)

Q: For `COc1ccc(CNC(=O)c2cc3c(C)nc4ccccc4c3o2)c(OC)c1`, which viability is on record?
A: 88.7% (inactive)

Q: Which viability does the source give for `Cc1ccccc1NC(=O)CSC(N)=O` here?
A: 110% (inactive)

Q: For `COc1ccc(Cl)cc1C(=O)n1nc(C)cc1C`, which viability is on record?
A: 101% (inactive)

Q: Which viability does the source give for `CCCOC(=O)c1ccc(Oc2c(-c3ccc(OC)cc3O)n[nH]c2C)cc1` here?
A: 97.5% (inactive)

Q: For `Cn1c(-c2ccc3ccccc3n2)nc2cnccc21`, which viability is on record?
A: 93.4% (inactive)

Q: Which viability does the source give for `Cc1cccc(-c2nnc(NC(=O)c3ccc(Cl)cc3)o2)c1` here?
A: 87.4% (inactive)

Q: With `CC1CCCC(NC(=O)C2CCN(S(=O)(=O)N3CCC4(CC3)OCCO4)CC2)C1C` (stereo unspecified) as the molecule, how does the viability read?
A: 100% (inactive)

Q: Which viability does the source give for `O=C(Nc1cccnc1)c1ccc(Oc2ccccc2)cc1` here?
A: 85.3% (inactive)

Q: For `Cc1ccc(-c2nc3cccnc3o2)cc1NC(=O)COc1ccc(C(C)(C)C)cc1`, which viability is on record?
A: 99.4% (inactive)

Q: For `Cc1cccc(Nc2nc(NCc3ccco3)nc(N3CCOCC3)n2)c1`, which viability is on record?
A: 80.4% (inactive)

Q: With `O=C(Nc1nnc(-c2ccc3c(c2)OCCO3)o1)c1ccc(Cc2ccccc2)cc1` as the molecule, how does the viability read?
A: 97.9% (inactive)

Q: With `Cc1cccc(NC(=O)c2cc(NC(=O)c3ccco3)ccc2N2CCCCC2)c1` as the molecule, how does the viability read?
A: 82.5% (inactive)

Q: With `O=C(Nc1cccc(-c2nc3ncccc3o2)c1)c1cc2ccccc2o1` as the molecule, how does the viability read?
A: 116% (inactive)

Q: Which viability does the source give for `COc1ccc(OC)c2sc(N3CCCCC3)nc12` here?
A: 96.8% (inactive)

Q: With `Cc1cc(Cl)ccc1N=c1ssnc1Cl` as the molecule, how does the viability read?
A: 104% (inactive)

Q: Which viability does the source give for `O=C(NCCC1=CCCCC1)C1CCN(Cc2cnn(-c3ccccc3)c2-n2cccc2)CC1` here?
A: 92.5% (inactive)

Q: For `CCCS(=O)(=O)N1CCC(C(=O)N2CCC3(CC2)OCCO3)CC1`, which viability is on record?
A: 97.5% (inactive)

Q: Which viability does the source give for `CCCc1c(C)c2cc(C)ccc2[nH]c1=O` here?
A: 110% (inactive)

Q: Which viability does the source give for `Nc1nc2ccccc2n1/N=C/c1ccc(-c2ccccc2)o1` here?
A: 111% (inactive)

Q: For `Cc1ccc(C(=O)Nc2ncc(Cc3ccccc3)s2)o1`, which viability is on record?
A: 103% (inactive)

Q: For `Cc1cc(C)n(-c2nc(SCC(=O)N3CCCC3)c3c4c(sc3n2)CCCC4)n1`, which viability is on record?
A: 113% (inactive)

Q: With `COc1ccccc1C1CC(c2c(-c3ccccc3)c3cc(Cl)ccc3[nH]c2=O)=NN1S(C)(=O)=O` (stereo unspecified) as the molecule, how does the viability read?
A: 83.6% (inactive)

Q: For `COc1ccccc1N1CCN(C(=O)c2ccc(Br)s2)CC1`, which viability is on record?
A: 103% (inactive)

Q: With `Cc1cc(C(=O)Nc2nc3ccc(S(C)(=O)=O)cc3s2)c(C)o1` as the molecule, how does the viability read?
A: 92.9% (inactive)

Q: With `CCCCn1c(SCC(=O)Nc2cc(NC(=O)c3ccco3)ccc2C)nc2ccccc2c1=O` as the molecule, how does the viability read?
A: 99.3% (inactive)

Q: With `CC12CCC(=O)C=C1CCC1C2CCC2(C)C(O)CCC12` (stereo unspecified) as the molecule, how does the viability read?
A: 95.3% (inactive)

Q: For `COc1ccc(NC(=O)c2cc3n(n2)C(C(F)(F)F)CC(c2ccc(OC)cc2)N3)cc1` (stereo unspecified), which viability is on record?
A: 96.4% (inactive)

Q: Which viability does the source give for `Cc1cc(C)n(CC(O)Cn2c3ccc(Br)cc3c3cc(Br)ccc32)c(=O)n1` (stereo unspecified) here?
A: 119% (inactive)

Q: Which viability does the source give for `CCOc1cc(C(=O)CSc2nnc(CNc3ccc(Cl)cc3)o2)ccc1NC(=O)CC` here?
A: 96% (inactive)

Q: Which viability does the source give for `CCOc1ccc2nc(NC(=O)CSc3nc4c(c(=O)n(C)c(=O)n4C)n3C(C)C)sc2c1` here?
A: 102% (inactive)

Q: For `CC(C)(C)n1cnc2cc(NS(=O)(=O)c3ccccc3)ccc21`, which viability is on record?
A: 104% (inactive)

Q: With `O=C(Cc1sc(-c2ccccc2Cl)nc1-c1ccccc1)Nc1ccccc1` as the molecule, how does the viability read?
A: 99.7% (inactive)

Q: With `COc1ccc(-c2cc(C(=O)Nc3cc(C)n(Cc4ccc(Cl)cc4)n3)no2)cc1OC` as the molecule, how does the viability read?
A: 102% (inactive)

Q: With `Cc1nc(C)c(-c2csc(Nc3cccnc3)n2)s1` as the molecule, how does the viability read?
A: 87.8% (inactive)

Q: Which viability does the source give for `CNC(=O)Cn1c(=O)n(C)c2ccccc21` here?
A: 107% (inactive)

Q: For `Cc1nc2c(C(=O)NCCC(C)C)c[nH]n2c(=O)c1Cc1ccccc1F`, which viability is on record?
A: 99.7% (inactive)

Q: Which viability does the source give for `O=Cc1ccc(Sc2nnc(-c3ccccc3)o2)c([N+](=O)[O-])c1` here?
A: 89.9% (inactive)
